Most compounds without a hit are left out; they make up all but 2.9% or so of the library.
SENP7 inh = SENP7 protease inhibitors, primary screen, biochemical, luminescence, uHTS; recombinant SENP7, Z-RLRGG-aminoluciferin luminescence, 40 min; inhibition, % at 5 µM; 330,000 compounds, 1.5% hits;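 active = inhibition above about 50% at the single test dose, limit read from the data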
SENP8 block-1 = SENP8 protease inhibitors, primary screen, biochemical, luminescence. purified SENP8, Z-RLRGG-aminoluciferin cleavage. Sentrin-specific protease 8 (Homo sapiens), Q96LD8. 330,000 compounds, 1.2% hits. inhibition, % at 10 µM. AID 2540, 2010; in the data active = inhibition above about 50%
SENP1 FRET inh = human SENP1 catalytic domain inhibitors, primary screen, biochemical, FRET, uHTS | recombinant SENP1 catalytic domain, CyPet-SUMO1-YPet FRET cleavage | 360,000 compounds, 0.21% hits | inhibition, % at 10 µM;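 active = inhibition at least 30% at 10 µM, raw YFP signal under a set limit, fluorescence ratio 0.5 to 1.5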
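Compound: 10 µM single point, 0.5% DMSO; Test system: hSENP1 catalytic domain, recombinant; Timing: 50 min reaction at room temperature; Technique: FRET, CFP and YFP emission; Control set: no-enzyme wells low, DMSO-plus-enzyme wells high control.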
Apaf-1 inh = inhibitors of human Apaf-1 apoptosome, primary screen, biochemical, DEVD-Rh110 fluorescence, uHTS | 330,000 compounds, 0.71% hits | inhibition, % at 20 µM | reconstituted apoptosome caspase-3 activity | AID 489030, 2010; active = inhibition of at least 40% at 20 µM
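System: reconstituted apoptosome with Apaf-1, cytochrome c, caspase-9, procaspase-3, dATP; Signal: Rh110 fluorescence intensity; Schedule: 30 min compound preincubation, 50 min activation, room temperature; Reagent: cytochrome c trigger plus (Z-DEVD)2-Rh110 caspase-3 substrate.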
SENP6 block = SENP6 protease inhibitors, primary screen, biochemical, luminescence, uHTS | Sentrin-specific protease 6 (Homo sapiens), Q9GZR1 | Recombinant SENP6 catalytic domain, aminoluciferin luminescence | inhibition, % at 10 µM | 330,000 compounds, 1.8% hits | AID 2599, 2010;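 active = inhibition above about 50% at the single tested dose, limit read from the data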
SENP8 block-2 = human SENP8 protease inhibitors, primary screen, biochemical, fluorescence, Nedd8 protein substrate, uHTS; 360,000 compounds, 0.64% hits; Sentrin-specific protease 8 (Homo sapiens), Q96LD8; recombinant SENP8; inhibition, % at 20 µM; in the data active = inhibition mostly above about 40%, no sharp cut-off; inactive = mostly below about 27%
SENP1 conf = human SENP1 catalytic domain inhibitors, confirmation, biochemical, FRET endpoint, single concentration; shares compounds with SENP1 FRET inh; AID 651678, 2012; recombinant SENP1, CyPet-SUMO1-YPet FRET cleavage; 520 compounds, 34% hits; inhibition, % at 10 µM; in the data active = inhibition mostly above about 35%, no sharp cut-off; inactive = mostly below about 32%
SENP1 kinetic = human SENP1 catalytic domain inhibitors, confirmation, biochemical, kinetic FRET, single concentration; shares compounds with SENP1 FRET inh; recombinant SENP1, CyPet-SUMO1-YPet FRET kinetic cleavage; inhibition, % at 10 µM; 520 compounds, 26% hits; AID 651690, 2012; in the data active = inhibition mostly above about 32%, no sharp cut-off; inactive = mostly below about 29%
Hits are given with their value; . = inactive; / = no result given.

SMILES | SENP7 inh | SENP8 block-1 | SENP1 FRET inh | Apaf-1 inh | SENP6 block | SENP8 block-2 | SENP1 conf | SENP1 kinetic
CCN(CC)c1ccc(N=C2C=CC(=O)C=C2NC(C)=O)cc1 | / | / | 66.3 | / | / | . | . | .
Brc1cc(Br)c2nc3c(cc2c1)CCC3 | . | . | 33.0 | . | . | . | . | .
CC(=O)n1c2ccccc2c2c1c1ccccc1n2C | . | . | 75.4 | . | . | . | . | .
CCOc1cc(/C=C2\N=C3CCCCCN3C2=O)ccc1O | . | . | 38.8 | . | . | . | 56.0 | 50.5
COc1ccccc1NC(=O)CON=C(N)CC(=O)NC1CCCCC1 | . | . | 54.8 | . | . | . | 50.7 | 45.8
COc1cccc(C(O)c2ncc(-c3ccccc3)[nH]2)c1 (stereo unspecified) | / | / | . | / | / | . | / | /
C=CCn1c(C)cc(C(=O)CSc2nnc(NCc3ccccc3)s2)c1C | / | / | . | / | / | . | / | /
CCCN(CC(=O)Nc1ccccc1C)C(=O)c1ccc(COc2ccccc2)cc1 | . | . | . | . | . | . | / | /
O=C(/C=C/c1ccccc1)Nc1cccc(C(=O)NC2CC2)c1 | / | / | . | / | / | . | / | /
N#Cc1ccccc1Sc1ccccc1C(=O)Nc1ccc2ccccc2c1 | . | . | . | . | . | . | / | /
O=C(C[n+]1cccc2ccccc21)c1ccc(Cl)cc1 | . | . | 42.7 | . | . | . | . | .
N#Cc1ccccc1OCCN1C(=O)c2ccccc2C1=O | . | . | . | . | . | . | / | /
O=C1N(Cc2ccccc2)c2ccccc2OC1(F)F | / | / | . | / | / | . | / | /
CC(=O)OC[C@@H]1CN(Cc2cccc(C(F)(F)F)c2)C[C@H](n2cnc3c(NCc4ccco4)ncnc32)O1 | / | / | . | / | / | . | / | /
Cc1nc2ccc(NS(=O)(=O)c3c(F)cc(F)cc3Br)cc2s1 | . | . | 43.6 | . | . | . | . | .
O=C(c1cnn(-c2ccccc2)c1)c1cc(Br)ccc1O | . | . | . | . | . | . | / | /
COc1cc(S(=O)(=O)Nc2ccc3nc(C)sc3c2)ccc1NC(C)=O | . | . | 35.8 | . | . | . | . | .
NC(COCc1ccccc1)c1csc(Nc2ccc(C(=O)c3ccccc3)cc2)n1 (stereo unspecified) | / | / | . | / | / | . | / | /
CCN1/C(=C\C=C2\C(=O)N(c3ccccc3)C(=S)N2C)Sc2ccccc21 | / | / | 34.6 | / | / | . | . | .
O=Cc1c(-c2ccc(F)cc2)nc2ccccn12 | . | . | . | . | . | . | / | /
CCOc1cc(/C=C2\SC(=S)N(NS(=O)(=O)c3ccccc3)C2=O)ccc1O | . | . | 81.6 | . | . | . | 124.1 | 70.1
Nc1cccc(-c2nc3cc(S(=O)(=O)c4ccc5oc(-c6cccc(N)c6)nc5c4)ccc3o2)c1 | . | . | . | . | . | . | / | /
COc1cc(C(=O)NC(C)c2cccc3ccccc23)cc(OC)c1OC (stereo unspecified) | . | . | . | . | . | . | / | /
Cc1ccc(-n2cc(-c3ccc([N+](=O)[O-])cc3)[nH]c2=S)c(C)c1 | . | . | 62.9 | . | . | . | 41.9 | 33.2
CCSc1ncc(Cl)c(C(=O)Nc2sc3c(c2C(=O)NCc2cccnc2)CCCC3)n1 | . | . | 40.6 | . | . | . | 61.9 | 43.7
SMILES | SENP7 inh | SENP8 block-1 | SENP1 FRET inh | Apaf-1 inh | SENP6 block | SENP8 block-2 | SENP1 conf | SENP1 kinetic
CCc1cc2c(N=Nc3c(O)[nH]c4ccccc34)ncnc2s1 | . | . | 58.7 | . | . | . | . | .
COc1ccccc1Cc1c(C2CCCCC2)nc2ccc(Br)cn12 | / | / | . | / | / | . | / | /
COc1ccccc1Cc1c(-c2cccc(Br)c2)nc2ccc(Cl)cn12 | / | / | 33.0 | / | / | . | . | .
Cc1ccc(S(=O)(=O)N2CCN(C(=O)COC(=O)CNC(=O)c3ccc(Cl)cc3Cl)CC2)c(C)c1 | / | / | . | / | / | . | / | /
CCC(=NN=C(CC)c1ccccc1O)c1ccccc1O | / | / | 46.6 | / | / | . | 130.1 | 73.4
CC(C)C(=O)N(Cc1ccccc1)S(=O)(=O)c1ccc2c(c1)oc(=O)n2C | . | . | 42.7 | . | . | . | . | .
O=C(Nc1ccc(NC(=O)c2cc3ccccc3o2)cc1)c1ccco1 | . | . | . | . | . | . | / | /
CCOc1cc(/C=C2\SC(=O)N=C2N)ccc1O | . | . | 31.0 | . | . | . | 61.1 | 45.6
COc1ccccc1C1C2=C(N=c3s/c(=C/c4cccc(OCC(=O)O)c4)c(=O)n31)c1ccccc1CC2 (stereo unspecified) | / | / | 35.6 | / | / | . | 44.3 | .
O=C(Nc1ccccc1F)n1ncc2cc(Cl)ccc21 | . | . | . | . | . | . | / | /
Nc1ccc2c(c1)C(=O)N(CCCC(=O)O)C2=O | . | . | 74.4 | . | . | . | 56.3 | .
Cc1nc(-c2coc3cc(C)c(N=O)c(O)c3/c2=N\N)cs1 | . | . | . | . | . | . | / | /
COc1ccccc1-n1cc(-c2ccc([N+](=O)[O-])cc2)[nH]c1=S | . | . | 42.7 | . | . | . | . | .
CCCN1CCN(CCCNC(=O)CN2C(=O)COc3ccc(C(C)(C)C)cc32)CC1 | / | / | . | / | / | . | / | /
NC(=O)C1CCN(C2=C(NS(=O)(=O)c3ccccc3)C(=O)c3ccccc3C2=O)CC1 | . | . | . | . | . | . | / | /
Cc1ccc(N(C(=O)c2snc(C(N)=O)c2N)C(C(=O)NC2CCCC2)c2ccco2)cc1 (stereo unspecified) | . | . | . | . | . | . | / | /
Cc1c(NN=C(C#N)C#N)c(=O)n(-c2ccccc2)n1C | . | . | 46.5 | . | . | . | . | .
OCC[C@@H]1C[C@H](O)[C@@H](O)[C@@]2(OCc3ccc(CO)cc32)O1 | / | / | . | / | / | . | / | /
COc1ccc2c(c1)c1nc3ccccc3nc1n2Cc1ccc(OC)c(OC)c1 | / | / | 38.6 | / | / | . | 62.8 | 52.0
COCCN1C[C@@H](CO)O[C@@H](n2cnc3c(NC(C)C)ncnc32)C1 | / | / | . | / | / | . | / | /
CNc1ccccc1 | . | . | . | . | . | . | / | /
COc1ccc(-c2nnc(C)c3nocc23)cc1 | . | . | 37.0 | . | . | . | . | .
